Series [1] concerns RAW264.7. As to the kind of experiment: Inhibition of zymosan phagocytosis in mouse RAW264.7 cells at 10 uM preincubated before zymosan addition by flow cytometry. In kind it is functional, cell-based. An outline of the steps: (§1)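 CD11b+ peritoneal macrophages (4 × 10^6/well) or RAW264.7 cells (2 × 10^6/well) were adhered 2 h and pretreated 30 min (5, 10, 20 µM; screen at 10 µM). Cells were scraped, washed, and incubated with FITC-zymosan (5 particles/cell) for 1 h at 37 °C. After washing, uptake was read by flow cytometry as a phagocytic index relative to untreated cells. Cytochalasin D 5 µM was the control.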

The subject of series [2] is RAW264.7. As to the kind of experiment: Toxicity in zymosan-induced mouse RAW264.7 cells at 5 to 20 uM preincubated before zymosan addition. Type of series: cell-based. Conditions: raw264.7, 20 µM.
Series [3] relates to RAW264.7. Nature of the series: Reduction in GTP-bound Cdc42 protein expression in mouse RAW264.7 cells at 20 uM preincubated for 5 mins before zymosan exposure for 15 mins by Western blot based pull down assay. In kind it is functional, cell-based. In outline:
(§2)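 RAW264.7 cells were pretreated with 20 µM (20 min for Rac1 and Rac2; 5 min for Cdc42), then given zymosan 200 µg/ml for 15 min. GTP-bound Rac1, Rac2 and Cdc42 were pulled down with an active pull-down kit and western blotted. Bands were quantified by densitometry and normalized to β-actin.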

Series [4] concerns Peritoneal macrophage cell. Nature of the series: Effect on TLR1 mRNA expression in C57BL/6 mouse CD11b(+) peritoneal macrophages at 20 uM preincubated for 30 mins before zymosan exposure for 6 hrs by real-time PCR.
Series [5] concerns Peritoneal macrophage cell. As to the kind of experiment: Effect on Dectin-1 mRNA expression in C57BL/6 mouse CD11b(+) peritoneal macrophages at 20 uM preincubated for 30 mins before zymosan exposure for 6 hrs by real-time PCR.
For series [6], the system named is RAW264.7. Nature of the series: Reduction in GTP-bound Rac2 protein expression in mouse RAW264.7 cells at 20 uM preincubated for 20 mins before zymosan exposure for 15 mins by Western blot based pull down assay. Type of series: functional, cell-based. In outline:
as §2

Series [7] deals with Peritoneal macrophage cell. As to the kind of experiment: Effect on TLR6 mRNA expression in C57BL/6 mouse CD11b(+) peritoneal macrophages at 20 uM preincubated for 30 mins before zymosan exposure for 6 hrs by real-time PCR.
Series [8] concerns Peritoneal macrophage cell. Nature of the series: Inhibition of zymosan phagocytosis in C57BL/6 mouse CD11b(+) peritoneal macrophages preincubated before zymosan addition by flow cytometry. In kind it is functional, cell-based. In outline:
as §1

Series [9] relates to RAW264.7. As to the kind of experiment: Reduction in GTP-bound Rac1 protein expression in mouse RAW264.7 cells at 20 uM preincubated for 20 mins before zymosan exposure for 15 mins by Western blot based pull down assay. Type of series: functional, cell-based. In outline:
as §2

For series [10], the system named is RAW264.7. Nature of the series: Inhibition of zymosan phagocytosis in mouse RAW264.7 cells preincubated before zymosan addition by flow cytometry. Type of series: functional, cell-based. An outline of the steps:
as §1

A short description of series [11]: Toxicity in zymosan-induced C57BL/6 mouse CD11b(+) peritoneal macrophages at 5 to 20 uM preincubated before zymosan addition. In kind it is cell-based. The following applies: peritoneal macrophage cell.
Series [12] deals with Peritoneal macrophage cell. Nature of the series: Effect on TLR2 mRNA expression in C57BL/6 mouse CD11b(+) peritoneal macrophages at 20 uM preincubated for 30 mins before zymosan exposure for 6 hrs by real-time PCR.
Series [13] is filed under the species Mus musculus. As to the kind of experiment: Inhibition of zymosan-induced PI3K in C57BL/6 mouse CD11b(+) peritoneal macrophages assessed as reduction in AKT Ser473 phosphorylation at 20 uM preincubated for 15 mins before zymosan exposure for 30 mins by Western blot. An outline of the steps:
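CD11b+ peritoneal macrophages from male C57BL/6 mice (thioglycollate-elicited; cells pooled from twenty mice) were pretreated with 20 µM for 15 min, then given zymosan 200 µg/ml for 30 min. Western blot for phospho-Akt (Ser473) and total Akt. p-Akt was quantified by densitometry and expressed as fold change.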

For series [14], the system named is Peritoneal macrophage cell. Nature of the series: Inhibition of zymosan phagocytosis in C57BL/6 mouse CD11b(+) peritoneal macrophages at 20 uM preincubated before zymosan addition by flow cytometry. In kind it is functional, cell-based. An outline of the steps: as §1

SMILES strings stand for the structures. Calls of active or inactive are those of the source. The rule behind the calls is not given here.

On to `CCCOc1ccc(-c2cccc(C(=O)NCCCN3CCOCC3)c2)cc1`, for which the inhibition entry in [1] is “inactive”.

Regarding `CCCNC(=O)c1cccc(-c2ccc(OCCC)cc2)c1`, the inhibition entry in [1] is “Active”.

Turning to `CCCOc1ccc(-c2cccc(C(=O)NCCCN(CC)CC)c2)cc1`, the Activity entry in series [2] and in [11] was “Non-toxic” throughout. The outcome in series [3], in [6] and in [9] was Active. Moreover, the outcome in series [4], in series [5], in [7] and in series [12] was inactive. Moreover, the inhibition entry in series [8] and in [10] was “Dose-dependent effect” throughout.

As to `CCCOc1ccc(-c2cccc(C(=O)NCCCN3CCCC3)c2)cc1`, the inhibition result in [1] is “Active”.

Regarding `O=c1cc(N2CCOCC2)oc2c(-c3ccccc3)cccc12`, in [13], the inhibition entry was “Active”. Also, the inhibition entry in series [14] was “inactive”.

For `CCCOc1ccc(-c2cccc(C(=O)NCCCN3CCCCC3)c2)cc1`, the inhibition entry in series [1] is “Active”.

Turning to `CCCOc1ccc(-c2cccc(C(=O)NCCCN(C)C)c2)cc1`, in [1], the inhibition result was “Active”.

For the molecule `CCCOc1ccc(-c2cccc(C(=O)NCCN(CC)CC)c2)cc1`, the inhibition result in series [1] is “inactive”.
